A selection: hits, their analogues and other compounds. The true share with any hit is near 3.1%.
KCNK9 block – blocks the human KCNK9 two-pore domain potassium channel. HEK293 KCNK9, FluxOR thallium flux fluorescence; hits give low values. B-score at 10 µM. hit rate 1.2% among 310,000. AID 488922;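 active = ratio B-score over 3 SD below the library mean, with starting fluorescence within 5 SD of its mean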;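 also: negative B-score means less thallium flux so channel inhibition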
KCNK3 inh – human KCNK3 channel inhibition, primary screen. O14649. CHO-KCNK3 thallium flux, FluxOR fluorescence; hits give low values. B-score at 10 µM. hit rate 0.84% among 340,000. AID 602410;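 active = B-score under library mean minus 4 SD, starting fluorescence ratio at most library mean plus 5 SD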;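 also: more negative B-score means stronger inhibition of thallium flux through KCNK3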
KCNQ1 block – inhibitors of human KCNQ1 potassium channel; CHO-K1 KCNQ1, FluxOR thallium flux fluorescence; hits give high values; hit rate 1.3% among 310,000; AID 2642; P51787; B-score at 10 µM;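 active = compounds whose thallium flux B-score, printed positive for inhibition, exceeds three library SD while starting fluorescence stays within three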;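 also: channel opened by potassium depolarization with thallium stimulus after 20 min compound exposure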
hERG rescue – hERG (human) protection from proarrhythmic block | Q12809 | CHO-hERG, FluxOR thallium flux, dofetilide IC70 present | activation (rescue from dofetilide block), less the hit threshold, % at 10 µM | hit rate 0.51% among 310,000;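 active = activation above the mean of controls blocked by dofetilide plus 5 SD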;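 also: thallium influx through hERG after potassium depolarization seen as dye fluorescence rise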
Target sequence (Q12809 whole entry, looked up): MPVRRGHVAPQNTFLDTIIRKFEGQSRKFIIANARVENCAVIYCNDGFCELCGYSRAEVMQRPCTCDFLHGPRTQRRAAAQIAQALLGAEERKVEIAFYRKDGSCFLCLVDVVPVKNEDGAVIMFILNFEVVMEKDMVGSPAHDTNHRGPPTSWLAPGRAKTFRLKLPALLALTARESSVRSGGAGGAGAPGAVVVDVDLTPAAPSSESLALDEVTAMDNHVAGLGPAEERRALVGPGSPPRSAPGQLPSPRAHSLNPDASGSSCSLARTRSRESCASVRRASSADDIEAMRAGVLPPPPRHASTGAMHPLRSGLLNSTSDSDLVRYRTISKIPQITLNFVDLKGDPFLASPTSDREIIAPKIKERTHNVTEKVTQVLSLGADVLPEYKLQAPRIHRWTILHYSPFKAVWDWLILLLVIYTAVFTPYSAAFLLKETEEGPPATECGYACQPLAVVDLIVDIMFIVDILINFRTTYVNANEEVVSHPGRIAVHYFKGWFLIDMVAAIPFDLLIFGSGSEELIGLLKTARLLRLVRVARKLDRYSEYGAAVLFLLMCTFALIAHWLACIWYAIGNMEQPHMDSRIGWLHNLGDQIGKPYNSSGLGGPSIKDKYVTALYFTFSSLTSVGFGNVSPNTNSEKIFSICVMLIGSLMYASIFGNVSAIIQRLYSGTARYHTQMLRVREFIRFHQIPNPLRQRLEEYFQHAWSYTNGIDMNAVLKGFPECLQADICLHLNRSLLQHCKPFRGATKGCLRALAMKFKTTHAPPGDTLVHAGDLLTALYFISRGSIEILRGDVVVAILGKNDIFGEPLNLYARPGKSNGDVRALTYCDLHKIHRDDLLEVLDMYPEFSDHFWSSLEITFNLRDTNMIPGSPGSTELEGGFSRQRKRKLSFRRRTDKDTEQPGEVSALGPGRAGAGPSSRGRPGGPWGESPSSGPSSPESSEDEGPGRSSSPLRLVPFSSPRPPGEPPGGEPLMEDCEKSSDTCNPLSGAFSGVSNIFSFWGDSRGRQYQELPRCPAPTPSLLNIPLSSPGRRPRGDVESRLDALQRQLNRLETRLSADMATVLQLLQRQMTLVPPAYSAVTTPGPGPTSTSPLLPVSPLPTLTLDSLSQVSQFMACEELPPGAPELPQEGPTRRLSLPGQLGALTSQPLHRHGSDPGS
KCNQ1 pot – potentiators or activators of human KCNQ1 potassium channel; P51787; CHO-K1 KCNQ1, thallium flux FluxOR fluorescence; hits give high values; B-score at 10 µM; hit rate 0.35% among 310,000; AID 2648;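 active = fluorescence ratio B-score, a plate-corrected score, at least three library SD, with initial intensity B-score within 5 SD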
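System: CHO-K1 cells stably expressing KCNQ1 / Medium: assay buffer for compound exposure, DMSO matched across wells / Reagent: thallium- and potassium-containing depolarizing buffer / Compound: one concentration, matched DMSO / Incubation: 20 min compound pretreatment at room temperature / Measured by: kinetic FluxOR fluorescence, 10 s baseline plus 110 s post-stimulus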
Hits are given with their value.

COCC(=O)N1CCCC(C(=O)c2ccc3c4c(cccc24)CC3)C1 (stereo unspecified) was read as KCNK9 block inactive, KCNK3 inh inactive, KCNQ1 block inactive, hERG rescue inactive and KCNQ1 pot inactive.
For NS(=O)(=O)c1cccc(NC(=O)CN2CCc3ccccc32)c1 the results were KCNK9 block inactive, KCNK3 inh inactive, KCNQ1 block inactive, hERG rescue inactive and KCNQ1 pot inactive.
`N#Cc1c(NC(=O)CSc2n[nH]c(N)n2)oc(-c2ccccc2)c1-c1ccccc1` gave KCNK9 block inactive, KCNK3 inh inactive, KCNQ1 block inactive, hERG rescue inactive and KCNQ1 pot inactive.
Screening Cc1csc2c(N3CCN(C(=O)Nc4ccccc4)CC3)ncnc12 returned KCNK9 block inactive, KCNK3 inh inactive, KCNQ1 block inactive, hERG rescue inactive and KCNQ1 pot inactive.
COc1ccc(OC)c(NC(=O)CCCN2C(=S)NC(C)(C)CC2C)c1 (stereo unspecified) was read as KCNK9 block inactive, KCNK3 inh inactive, KCNQ1 block inactive, hERG rescue inactive and KCNQ1 pot inactive.
Screening CCc1ccc(-n2cc(-c3ccc(F)cc3)[n+]3c2SCCC3)cc1 returned KCNK9 block inactive, KCNK3 inh inactive, KCNQ1 block 6, hERG rescue inactive and KCNQ1 pot inactive.
`O=C(CSc1nc2ccc([N+](=O)[O-])cc2[nH]1)NC1CCCCCC1` gave KCNK9 block inactive, KCNK3 inh inactive, KCNQ1 block 14, hERG rescue inactive and KCNQ1 pot inactive.
For CCC1(c2ccc(Cl)cc2)NC(=S)N(c2ccc(C)cc2)N1 (stereo unspecified) the results were KCNK9 block inactive, KCNK3 inh inactive, KCNQ1 block inactive, hERG rescue 38 and KCNQ1 pot 68.
`Cc1cccc(NC(=O)c2n[nH]c([N+](=O)[O-])c2Br)c1C` gave KCNK9 block inactive, KCNK3 inh inactive, KCNQ1 block 7, hERG rescue inactive and KCNQ1 pot inactive.
CCOc1ccc(NC(=S)NNC(=O)c2ccc(Br)cc2)cc1 was read as KCNK9 block inactive, KCNK3 inh inactive, KCNQ1 block 6, hERG rescue inactive and KCNQ1 pot inactive.
Screening COCCN(C(=O)c1ccc(-c2ccc([N+](=O)[O-])cc2)o1)c1c(N)n(CC(C)C)c(=O)[nH]c1=O returned KCNK3 inh inactive.
CSc1nnc2c3ccccc3c3ccccc3c2n1 was read as KCNK9 block inactive, KCNK3 inh inactive, KCNQ1 block inactive, hERG rescue inactive and KCNQ1 pot inactive.
For O=C(O)CN1C(=O)Nc2ccc(Br)cc2C1c1ccccc1 (stereo unspecified) the results were KCNK9 block inactive, KCNK3 inh inactive, KCNQ1 block inactive, hERG rescue inactive and KCNQ1 pot inactive.
`O=Cc1ccc(-c2cc(Cl)ccc2Cl)[nH]1` gave KCNK9 block -6.66, KCNK3 inh inactive, KCNQ1 block inactive, hERG rescue inactive and KCNQ1 pot inactive.
O=C(CSc1ccccc1)N1CCc2ccccc21 was read as KCNK9 block inactive, KCNK3 inh inactive, KCNQ1 block inactive, hERG rescue inactive and KCNQ1 pot inactive.
`CC(C)(C)c1ccc(NC(=O)C(=O)C2C(=O)Nc3ccccc32)cc1` (stereo unspecified) gave KCNK9 block inactive, KCNK3 inh inactive, KCNQ1 block inactive, hERG rescue 5.7 and KCNQ1 pot inactive.
For COc1ccc(C(CCNCc2ccc(OC(C)C)cc2)c2ccccc2OC)cc1 (stereo unspecified) the results were KCNK9 block inactive, KCNK3 inh inactive, KCNQ1 block 6, hERG rescue inactive and KCNQ1 pot inactive.
For COc1ccccc1/C=N/Nc1cc(C)nc2ccc(C)cc12 the results were KCNK9 block inactive, KCNK3 inh inactive, KCNQ1 block inactive, hERG rescue inactive and KCNQ1 pot inactive.
Screening COc1cc(NC(=O)c2cc(-c3cccnc3)nc3ccc(C)cc23)c(OC)cc1Cl returned KCNK9 block inactive, KCNQ1 block inactive, hERG rescue 6.5 and KCNQ1 pot inactive.
Screening O=S(=O)(NCCCN1CCOCC1)c1ccc(Cl)s1 returned KCNK9 block inactive, KCNK3 inh inactive, KCNQ1 block inactive, hERG rescue inactive and KCNQ1 pot inactive.
For Cc1nc2sc(C(c3ccccc3)N3CCN(C(=O)c4ccco4)CC3)c(O)n2n1 (stereo unspecified) the results were KCNK9 block inactive, KCNK3 inh inactive, KCNQ1 block inactive, hERG rescue inactive and KCNQ1 pot 12.
`CC(=O)c1cccc(NC(=O)C(OC(=O)c2ccccc2NS(=O)(=O)c2cccs2)c2ccccc2)c1` (stereo unspecified) gave KCNK9 block -7, KCNK3 inh inactive, KCNQ1 block inactive, hERG rescue inactive and KCNQ1 pot inactive.
Screening C=CC(C)(C)c1c(O)c(CC=C(C)C)c(O)c2c(=O)c3ccc(O)c(O)c3oc12 returned KCNK9 block inactive, KCNK3 inh inactive, KCNQ1 block 6, hERG rescue inactive and KCNQ1 pot inactive.
Screening O=C(Nc1c(Cl)ccc2nsnc12)c1ccc([N+](=O)[O-])o1 returned KCNK9 block inactive, KCNK3 inh inactive, KCNQ1 block inactive, hERG rescue inactive and KCNQ1 pot inactive.
Screening CCCN(Cc1nnc(-c2cccs2)o1)C(=O)c1cccc(S(=O)(=O)N2CCOCC2)c1 returned KCNK3 inh inactive.
Screening Cc1ccc(-c2cc(C(=O)Nc3ccncc3)c3ccccc3n2)cc1 returned KCNK9 block inactive, KCNK3 inh inactive, KCNQ1 block inactive, hERG rescue inactive and KCNQ1 pot inactive.
COC(=O)[C@]1(Cc2ccccc2)N[C@H](CN(C)S(=O)(=O)c2ccc(C(C)(C)C)cc2)[C@@H]2C(=O)N(C)C(=O)[C@@H]21 was read as KCNK3 inh inactive.
CCCC(=O)Nc1ccc(Cl)c(-c2nc3ncccc3o2)c1 was read as KCNK9 block -7.98, KCNK3 inh inactive, KCNQ1 block inactive, hERG rescue inactive and KCNQ1 pot inactive.
CC(C)NC(=O)/C(C#N)=C\c1ccc(N(C)C)o1 was read as KCNK9 block -7, KCNK3 inh inactive, KCNQ1 block inactive, hERG rescue inactive and KCNQ1 pot inactive.
COc1ccc(C(c2c(NC(=O)c3ccco3)sc(C)c2C)N2CCOCC2)cc1 (stereo unspecified) was read as KCNK3 inh -11.
Screening COc1ccc(CCNC(=O)COC(=O)C23CC4CC(CC(C4)C2)C3)cc1 returned KCNK9 block inactive, KCNK3 inh inactive, KCNQ1 block inactive, hERG rescue inactive and KCNQ1 pot inactive.
`O=C(NC1CCCCC1)C(c1ccccc1)N(Cc1ccc2c(c1)OCO2)C(=O)c1cnsn1` (stereo unspecified) gave KCNK9 block inactive, KCNK3 inh inactive, KCNQ1 block 6, hERG rescue inactive and KCNQ1 pot inactive.
For CC(=O)Oc1cccc2c1C(=O)C1CC=CC(OC(C)=O)C1C2=O (stereo unspecified) the results were KCNK3 inh inactive.
For O=C(COC(=O)c1c(F)cccc1Cl)NC(=O)Nc1ccc2c(c1)OCCO2 the results were KCNK3 inh inactive.
`COc1ccc(N2CCN(C(=O)C(=O)c3cn(CC(=O)N4CCCCCC4)c4ccccc34)CC2)cc1` gave KCNK9 block inactive, KCNK3 inh inactive, KCNQ1 block inactive, hERG rescue inactive and KCNQ1 pot inactive.
`CCc1ccc(N2CC(C(=O)N/N=C/c3ccccc3OC)CC2=O)cc1` (stereo unspecified) gave KCNK9 block inactive, KCNK3 inh inactive, KCNQ1 block inactive, hERG rescue inactive and KCNQ1 pot inactive.
Screening O=C1NC(=S)SC1=C1CCCCCC1 returned KCNK9 block inactive, KCNK3 inh inactive, KCNQ1 block inactive, hERG rescue 27 and KCNQ1 pot 63.
CN1CCN(c2nc(-c3cccs3)cc(C(F)(F)F)n2)CC1 was read as KCNK9 block inactive, KCNK3 inh inactive, KCNQ1 block inactive, hERG rescue inactive and KCNQ1 pot 10.
